In ChEMBL document CHEMBL4052702 (Bioorg Med Chem Lett, 2017):

Columns and labels:
Homo sapiens [1] = species: Homo sapiens; assay: Inhibition of HDAC in human HeLa-S3 cells lysates assessed as remaining enzyme activity at 3.13 x 10^-8 M pre-incubated for 15 mins before HDAC-Glo I/II substrate addition and measured after 30 mins post substrate addition; assay type: cell-free
Homo sapiens [2] = species: Homo sapiens; assay: Inhibition of HDAC in human HeLa-S3 cells lysates assessed as remaining enzyme activity at 5 x 10^-7 M pre-incubated for 15 mins before HDAC-Glo I/II substrate addition and measured after 30 mins post substrate addition; assay type: cell-free
Homo sapiens [3] = species: Homo sapiens; assay: Inhibition of HDAC in human HeLa-S3 cells lysates assessed as remaining enzyme activity at 2.5 x 10^-7 M pre-incubated for 15 mins before HDAC-Glo I/II substrate addition and measured after 30 mins post substrate addition; assay type: cell-free
Homo sapiens [4] = species: Homo sapiens; assay: Inhibition of HDAC in human HeLa-S3 cells lysates assessed as remaining enzyme activity at 1.25 x 10^-7 M pre-incubated for 15 mins before HDAC-Glo I/II substrate addition and measured after 30 mins post substrate addition; assay type: cell-free
Homo sapiens [5] = species: Homo sapiens; assay: Inhibition of HDAC in human HeLa-S3 cells lysates assessed as remaining enzyme activity at 6.25 x 10^-8 M pre-incubated for 15 mins before HDAC-Glo I/II substrate addition and measured after 30 mins post substrate addition; assay type: cell-free
Histone deacetylase 1 [6] = molecular target: T1, Histone deacetylase 1 (Homo sapiens, UniProt Q13547); assay: Inhibition of HDAC1 (unknown origin) assessed as remaining enzyme activity at 0.025 uM by ELISA-based assay
T1 sequence (Q13547 whole entry, canonical isoform): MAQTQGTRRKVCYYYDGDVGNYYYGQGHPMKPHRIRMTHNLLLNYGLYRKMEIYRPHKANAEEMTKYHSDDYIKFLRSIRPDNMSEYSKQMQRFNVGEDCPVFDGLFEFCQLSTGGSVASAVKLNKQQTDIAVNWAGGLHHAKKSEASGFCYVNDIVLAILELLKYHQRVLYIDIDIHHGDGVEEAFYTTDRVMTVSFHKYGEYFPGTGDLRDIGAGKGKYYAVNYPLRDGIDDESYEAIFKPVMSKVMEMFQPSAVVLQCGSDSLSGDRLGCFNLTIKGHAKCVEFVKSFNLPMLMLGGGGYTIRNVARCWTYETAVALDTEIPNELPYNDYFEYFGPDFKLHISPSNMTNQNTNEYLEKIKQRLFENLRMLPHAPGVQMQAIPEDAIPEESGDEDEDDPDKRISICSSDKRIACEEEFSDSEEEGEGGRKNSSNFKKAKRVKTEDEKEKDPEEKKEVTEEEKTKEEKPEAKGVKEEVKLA
In short: (§1)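 Isoform screen by ELISA-based HDAC activity assay against HDAC1, HDAC2, HDAC3 and HDAC6. Each analog was tested at one final concentration: 0.025, 0.125, 0.25 or 1.25 µM. Read-out is percent deacetylase activity remaining, given as the mean with standard error of at least two independent trials.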

Histone deacetylase 2 [7] = molecular target: T2, Histone deacetylase 2 (Homo sapiens, UniProt Q92769); assay: Inhibition of HDAC2 (unknown origin) assessed as remaining enzyme activity at 0.025 uM by ELISA-based assay; in short: as §1
T2 sequence (Q92769 whole entry): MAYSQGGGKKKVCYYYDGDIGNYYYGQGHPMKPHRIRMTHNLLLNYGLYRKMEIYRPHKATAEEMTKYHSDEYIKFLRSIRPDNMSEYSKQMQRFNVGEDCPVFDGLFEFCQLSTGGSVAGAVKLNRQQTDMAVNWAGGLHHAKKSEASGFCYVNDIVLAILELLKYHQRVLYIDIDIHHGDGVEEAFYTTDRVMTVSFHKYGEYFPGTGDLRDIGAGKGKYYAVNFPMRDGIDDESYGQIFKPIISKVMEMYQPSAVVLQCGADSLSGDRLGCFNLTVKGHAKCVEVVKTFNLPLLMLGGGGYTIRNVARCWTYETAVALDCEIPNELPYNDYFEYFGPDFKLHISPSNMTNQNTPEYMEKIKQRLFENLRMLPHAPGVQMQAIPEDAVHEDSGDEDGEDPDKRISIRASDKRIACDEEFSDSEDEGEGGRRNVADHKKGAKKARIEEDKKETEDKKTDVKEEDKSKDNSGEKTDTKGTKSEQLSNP

Histone deacetylase 3 [8] = molecular target: T3, Histone deacetylase 3 (Homo sapiens, UniProt O15379); assay: Inhibition of HDAC3 (unknown origin) assessed as remaining enzyme activity at 0.025 uM by ELISA-based assay; in short: as §1
T3 sequence (O15379 whole entry): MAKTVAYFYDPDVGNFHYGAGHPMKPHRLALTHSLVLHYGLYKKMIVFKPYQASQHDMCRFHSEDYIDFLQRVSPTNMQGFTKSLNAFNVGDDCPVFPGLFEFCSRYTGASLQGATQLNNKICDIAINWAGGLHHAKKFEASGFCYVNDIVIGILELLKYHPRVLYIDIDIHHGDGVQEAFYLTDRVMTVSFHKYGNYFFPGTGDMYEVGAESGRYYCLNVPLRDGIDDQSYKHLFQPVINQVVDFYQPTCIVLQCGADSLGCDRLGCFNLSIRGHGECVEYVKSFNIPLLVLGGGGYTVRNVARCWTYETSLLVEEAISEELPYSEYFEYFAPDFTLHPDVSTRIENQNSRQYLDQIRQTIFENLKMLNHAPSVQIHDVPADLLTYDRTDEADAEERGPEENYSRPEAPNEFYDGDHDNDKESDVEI

[9] = molecular target: T4, Protein deacetylase HDAC6 (Homo sapiens) (UniProt Q9UBN7); assay: Inhibition of HDAC6 (unknown origin) assessed as remaining enzyme activity at 0.025 uM by ELISA-based assay; in short: as §1
T4 sequence (whole entry): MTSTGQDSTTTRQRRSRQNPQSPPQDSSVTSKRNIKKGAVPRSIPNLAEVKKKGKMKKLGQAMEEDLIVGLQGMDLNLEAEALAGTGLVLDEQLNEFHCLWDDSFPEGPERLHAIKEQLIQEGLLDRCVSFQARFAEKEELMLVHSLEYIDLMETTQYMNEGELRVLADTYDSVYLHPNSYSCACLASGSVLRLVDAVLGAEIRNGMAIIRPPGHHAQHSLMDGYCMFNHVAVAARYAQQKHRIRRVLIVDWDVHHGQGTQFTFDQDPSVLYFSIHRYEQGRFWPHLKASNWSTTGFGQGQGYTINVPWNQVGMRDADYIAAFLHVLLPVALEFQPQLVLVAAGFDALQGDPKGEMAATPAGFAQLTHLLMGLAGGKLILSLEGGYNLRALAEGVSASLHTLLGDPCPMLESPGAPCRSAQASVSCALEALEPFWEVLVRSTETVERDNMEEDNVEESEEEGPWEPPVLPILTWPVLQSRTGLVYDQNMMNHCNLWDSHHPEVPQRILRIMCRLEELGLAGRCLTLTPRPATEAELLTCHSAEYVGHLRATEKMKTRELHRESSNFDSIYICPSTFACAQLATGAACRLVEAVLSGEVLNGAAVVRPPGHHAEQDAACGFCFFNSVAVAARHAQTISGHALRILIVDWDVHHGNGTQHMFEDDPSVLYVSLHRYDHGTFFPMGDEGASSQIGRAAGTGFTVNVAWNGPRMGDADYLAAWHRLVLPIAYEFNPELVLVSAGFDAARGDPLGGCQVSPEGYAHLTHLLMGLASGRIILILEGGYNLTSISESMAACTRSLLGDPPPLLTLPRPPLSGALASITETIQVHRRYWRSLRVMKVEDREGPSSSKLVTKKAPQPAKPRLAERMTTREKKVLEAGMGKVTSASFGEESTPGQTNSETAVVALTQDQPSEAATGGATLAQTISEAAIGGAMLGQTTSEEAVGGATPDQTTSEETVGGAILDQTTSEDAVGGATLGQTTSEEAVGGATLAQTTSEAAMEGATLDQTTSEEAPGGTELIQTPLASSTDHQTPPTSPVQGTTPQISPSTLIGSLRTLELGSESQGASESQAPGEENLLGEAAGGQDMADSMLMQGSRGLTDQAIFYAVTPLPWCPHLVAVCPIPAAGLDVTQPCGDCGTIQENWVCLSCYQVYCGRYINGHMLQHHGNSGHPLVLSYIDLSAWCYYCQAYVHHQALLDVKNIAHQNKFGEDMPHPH

[10] = Inhibition of HDAC in human HeLa-S3 cells lysates pre-incubated for 15 mins before HDAC-Glo I/II substrate addition and measured after 30 mins post substrate addition; assay type: cell-based
Homo sapiens [11] = species: Homo sapiens; assay: Inhibition of HDAC in human HeLa-S3 cells lysates assessed as remaining enzyme activity at 8 x 10^-6 M pre-incubated for 15 mins before HDAC-Glo I/II substrate addition and measured after 30 mins post substrate addition; assay type: cell-free
Homo sapiens [12] = species: Homo sapiens; assay: Inhibition of HDAC in human HeLa-S3 cells lysates assessed as remaining enzyme activity at 4 x 10^-6 M pre-incubated for 15 mins before HDAC-Glo I/II substrate addition and measured after 30 mins post substrate addition; assay type: cell-free
Homo sapiens [13] = species: Homo sapiens; assay: Inhibition of HDAC in human HeLa-S3 cells lysates assessed as remaining enzyme activity at 2 x 10^-6 M pre-incubated for 15 mins before HDAC-Glo I/II substrate addition and measured after 30 mins post substrate addition; assay type: cell-free
Homo sapiens [14] = species: Homo sapiens; assay: Inhibition of HDAC in human HeLa-S3 cells lysates assessed as remaining enzyme activity at 1 x 10^-6 M pre-incubated for 15 mins before HDAC-Glo I/II substrate addition and measured after 30 mins post substrate addition; assay type: cell-free
Histone deacetylase 1 [15] = molecular target: T1, Histone deacetylase 1; assay: Inhibition of HDAC1 (unknown origin) assessed as remaining enzyme activity at 0.125 uM by ELISA-based assay; in short: as §1
Histone deacetylase 2 [16] = molecular target: T2, Histone deacetylase 2; assay: Inhibition of HDAC2 (unknown origin) assessed as remaining enzyme activity at 0.125 uM by ELISA-based assay; in short: as §1
Histone deacetylase 3 [17] = molecular target: T3, Histone deacetylase 3; assay: Inhibition of HDAC3 (unknown origin) assessed as remaining enzyme activity at 0.125 uM by ELISA-based assay; in short: as §1
[18] = molecular target: T4, Protein deacetylase HDAC6 (Homo sapiens); assay: Inhibition of HDAC6 (unknown origin) assessed as remaining enzyme activity at 0.125 uM by ELISA-based assay; in short: as §1

Activity (Histone deacetylase 1 [6]) [%]	Activity (Histone deacetylase 2 [7]) [%]	Activity (Histone deacetylase 3 [8]) [%]	Activity [9] [%]	IC50 [10] [nM]	Activity (Histone deacetylase 1 [15]) [%]	Activity (Histone deacetylase 2 [16]) [%]	Activity (Histone deacetylase 3 [17]) [%]	Activity [18] [%]	SMILES	Activity (Homo sapiens [1]) [%]	Activity (Homo sapiens [2]) [%]	Activity (Homo sapiens [3]) [%]	Activity (Homo sapiens [4]) [%]	Activity (Homo sapiens [5]) [%]	Activity (Homo sapiens [11]) [%]	Activity (Homo sapiens [12]) [%]	Activity (Homo sapiens [13]) [%]	Activity (Homo sapiens [14]) [%]
67	81	80	63	–	–	–	–	–	CC(CCCC(=O)NO)CCC(=O)Nc1ccccc1 (centres undefined)	85	14	15	44	68	–	–	–	–
–	–	–	–	2200	83	85	86	63	O=C(CCCC(CCC(=O)Nc1ccccc1)c1ccccc1)NO (centres undefined)	–	94	–	–	–	15	31	53	74
